Published values collected from several papers.
Lines come from different studies, so protocols differ.
Target: Casein kinase I isoform delta (CSNK1D, Homo sapiens, UniProt P48730)

With `CS(=O)(=O)Nc1cccc(-c2csc(NC(=O)CSc3nc4nccnc4c(=O)n3CCc3ccccc3)n2)c1` the inhibition was 10% (enzyme activity, inhibitor; 10 µM).
With `O=C(NCc1ncc(C(F)(F)F)cc1Cl)c1ccc2c(c1)C1(CCS(=O)(=O)CC1)[C@@H](C1CC1)N2S(=O)(=O)c1ccc(F)cc1` the remaining binding was 93% (cell-free assay, competition with immobilised ligand; 1 µM).
With `COc1cc2c(N3CCN(C(=O)Nc4ccc(OC(C)C)cc4)CC3)ncnc2cc1OCCCN1CCCCC1` the remaining signal was 90.9% (cell-free assay; 0.5 µM).
The inhibition of `COc1cc2ncnc(Nc3ccc(Oc4ccccc4)c(C)c3C)c2cc1OC` is reported as 1% (enzyme activity, inhibitor; 1 µM).
With `CCCOc1ccc(OC)c(F)c1C(=O)c1ccc(C(=O)N[C@@H]2CNC[C@H]2NC(=O)c2ccc3[nH]ncc3c2)cc1` the remaining activity was 43% (enzyme activity, inhibitor; 10 µM).
For `Cc1ccc(C(=O)Nc2ccc(CN3CCN(C)CC3)c(C(F)(F)F)c2)cc1C#Cc1cnc2cccnn12`, the remaining activity was 100% (enzyme activity; 23.5 nM).
For `COc1cc(Nc2cnc(C#N)c(O[C@H](C)CN(C)C)n2)ncc1-c1cnn(C)c1`, the remaining activity was 76% (enzyme activity, inhibitor, radiometric; 1 µM).
The remaining binding of `O=C1CCc2cc(Nc3cc(OC4CCOCC4)c([N+](=O)[O-])cc3Cl)ccc2N1` is reported as 90% (cell-free assay, competition with immobilised ligand; 1 µM).
For `FC(F)(F)Oc1cccc(-c2cnc3ccc(-c4ccncc4)nn23)c1`, the activity vs control was 100% (enzyme activity, inhibitor, radiometric; 1 µM).
`CC(=O)N1CCC(c2ccc(C(=O)NC3=NCCN3)cc2C(F)(F)F)CC1` has a remaining binding of 100% (cell-free assay, competition with immobilised ligand; 1 µM).
`Cc1cc(NC(=O)c2cccc3cc(-c4cccc5[nH]nc(N)c45)ccc23)ccc1F` gave an activity vs control of 96% (enzyme activity, inhibitor; 0.1 µM).
The remaining binding of `CCCOc1ccc([C@H]2[C@H](C(=O)O)[C@@H](c3ccc4c(c3)OCO4)CN2CC(=O)Nc2c(CC)cccc2CC)cc1` is reported as 80% (cell-free assay, competition with immobilised ligand; 1 µM).
For `Cc1ccc(NC(=O)c2ccc(C)c(C(F)(F)F)c2)cc1C#Cc1nn(C2CCC(O)CC2)c2ncnc(N)c12` (centres unmarked), the remaining signal was 88% (cell-free assay; 10 µM).
`COc1cc2c(Nc3ccc(Br)cc3F)ncnc2cc1OCC1CCN(C)CC1` gave a remaining signal of 94.4% (cell-free assay; 0.5 µM).
With `Cc1nccc(COC(=O)N2C[C@@H]3[C@@H](CNC(=O)c4ccc5[nH]nnc5c4)[C@@H]3C2)n1` the remaining binding was 97% (cell-free assay, competition with immobilised ligand; 1 µM).
`Nc1ncnc2c1cnn2-c1ccccc1` has a remaining signal of 79.5% (cell-free assay; 0.5 µM).
With `CC(C)(C)c1nc2c(s1)c1nc(N)ncc1c1ccc(NS(=O)(=O)c3c(F)cccc3F)c(F)c12` the remaining activity was 79% (enzyme activity, inhibitor, radiometric; 1 µM).
